From ChEMBL document CHEMBL3352187, “Design, synthesis and molecular docking study of novel quinoxalin-2(1H)-ones as anti-tumor active agents with inhibition of tyrosine kinase receptor and studying their cyclooxygenase-2 activity” (Eur J Med Chem, 2014)

Legend:
[1] = test system: HepG2; assay: Cytotoxicity against human HepG2 cells after 48 hrs by sulforhodamine B assay; assay type: functional, cell-based; conditions: HepG2, 48 h
Procedure, shortened: (§1)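 Cells seeded at 10^4 per well, left 24 h to attach, then exposed to 0, 12.5, 25, 50 […] as printed, triplicate wells per dose, 48 h at 37 °C, 5% CO2. Fixed, stained with sulforhodamine B, excess dye removed with acetic acid, bound dye taken up in Tris EDTA and read on an ELISA reader. IC50 from survival curve of surviving fraction against concentration.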

[2] = test system: HepG2; assay: Inhibition of protein tyrosine kinase in human HepG2 cells assessed as change in TRK level at cytotoxic IC50 level incubated for 24 hrs by ELISA method; assay type: cell-based; design: scale not given: the % may be the effect or the level left
Procedure, shortened: (§2)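 Cells kept in DMEM with 10% heat-inactivated fetal calf serum plus penicillin/streptomycin at 37 °C, 5% CO2. […] Cells homogenized in saline. TRK measured by double-antibody sandwich ELISA, OD 450 nm, read against a standard curve in triplicate. Percent inhibition relative to DMSO-treated control cells.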

[3] = test system: MCF7; assay: Inhibition of protein tyrosine kinase in human MCF7 cells assessed as change in TRK level at cytotoxic IC50 level incubated for 24 hrs by ELISA method; assay type: cell-based; design: scale not given: the % may be the effect or the level left; procedure, shortened: as §2
[4] = test system: MCF7; assay: Cytotoxicity against human MCF7 cells after 48 hrs by sulforhodamine B assay; assay type: functional, cell-based; conditions: MCF7, 48 h; procedure, shortened: as §1
[5] = molecular target: T1, Prostaglandin G/H synthase 1 (Ovis aries, UniProt P05979); assay: Inhibition of ovine COX1 assessed as reduction in PGH2 production using arachidonic acid substrate by enzyme immunoassay
T1 sequence (P05979 whole entry): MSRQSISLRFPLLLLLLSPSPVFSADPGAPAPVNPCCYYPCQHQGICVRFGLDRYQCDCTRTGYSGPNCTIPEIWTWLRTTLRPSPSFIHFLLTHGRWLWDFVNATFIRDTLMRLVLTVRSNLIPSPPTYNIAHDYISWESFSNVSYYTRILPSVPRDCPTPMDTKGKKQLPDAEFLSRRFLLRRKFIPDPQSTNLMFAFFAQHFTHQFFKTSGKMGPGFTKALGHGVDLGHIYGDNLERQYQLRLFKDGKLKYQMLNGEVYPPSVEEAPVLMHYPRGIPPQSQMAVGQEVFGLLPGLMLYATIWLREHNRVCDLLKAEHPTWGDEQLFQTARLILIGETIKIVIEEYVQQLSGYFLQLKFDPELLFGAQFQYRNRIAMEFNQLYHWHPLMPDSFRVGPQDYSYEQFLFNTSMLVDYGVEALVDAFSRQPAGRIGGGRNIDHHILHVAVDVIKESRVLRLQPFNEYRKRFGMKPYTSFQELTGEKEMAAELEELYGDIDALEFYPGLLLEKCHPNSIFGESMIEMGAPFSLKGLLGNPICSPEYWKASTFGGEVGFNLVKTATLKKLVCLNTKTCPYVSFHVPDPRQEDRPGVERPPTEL
Procedure, shortened: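 Ovine COX-1 with heme in 0.1 M Tris-HCl pH 8.0 containing 5 mM EDTA and 2 mM phenol. Test compound given at […] final, from DMSO stock. Preincubated 5 min at 37 °C, then arachidonic acid added; stopped with 1 M HCl after 2 min. PGH2 reduced to PGF2a by stannous chloride, measured by competitive EIA at 410 nm. IC50 from concentration-inhibition curve, duplicate determinations.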

SMILES	IC50 [5] [µM]	IC50 [1] [µM]	Activity [2] [%]	Activity [3] [%]	IC50 [4] [µM]
Cc1nn(-c2ccccc2)c(SCCO)c1/C=N/Nc1nc2ccccc2nc1O	–	23.4	78	82	11.3
Cc1nn(-c2ccccc2)c(N2CCN(S(=O)(=O)c3ccccc3[N+](=O)[O-])CC2)c1/C=N/Nc1nc2ccccc2nc1O	–	32.2	13	37	14.3
Cc1nn(-c2ccccc2)c(SCC(=O)O)c1/C=N/Nc1nc2ccccc2nc1O	–	40.6	22	4	33.6
Cc1nn(-c2ccc([N+](=O)[O-])cc2)c(Cl)c1/C=N/Nc1nc2ccccc2[nH]c1=O	–	34.2	39	40	20.7
Cc1nn(-c2ccccc2)c(Cl)c1/C=N/Nc1nc2ccccc2[nH]c1=O	> 50	19.6	79	34	25.2
Cc1nn(-c2ccccc2)c(N2CCN(S(=O)(=O)c3ccccc3)CC2)c1/C=N/Nc1nc2ccccc2nc1O	–	28.1	19	12	26.2
Cc1nn(-c2ccccc2)c(OC2CCCC2)c1/C=N/Nc1nc2ccccc2nc1O	> 50	36.5	40	16.5	31.5

Continued, in another order:

IC50 [5] [µM]	SMILES	IC50 [1] [µM]	Activity [2] [%]	Activity [3] [%]	IC50 [4] [µM]
> 50	CC(=O)N1CCN(c2c(/C=N/Nc3nc4ccccc4nc3O)c(C)nn2-c2ccccc2)CC1	11	80	–	18
> 50	Cc1nn(-c2ccccc2)c(N2CCCCC2)c1/C=N/Nc1nc2ccccc2nc1O	18.1	75	74	12.8
> 50	Cc1nn(-c2ccccc2)c(N2CCN(C)CC2)c1/C=N/Nc1nc2ccccc2nc1O	11.4	83	83	10
> 50	Cc1nn(-c2ccccc2)c(N2CCOCC2)c1/C=N/Nc1nc2ccccc2nc1O	11	84	85	9.28
> 50	Cc1nn(-c2ccccc2)c(N(C)C)c1/C=N/Nc1nc2ccccc2nc1O	31.5	73	62	18
> 50	Cc1nn(-c2ccccc2)c(N2CCNCC2)c1/C=N/Nc1nc2ccccc2nc1O	38.1	20	66	16.3
